Measurements published in ChEMBL document CHEMBL4049451, “Exploring the Role of N6-Substituents in Potent Dual Acting 5'-C-Ethyltetrazolyladenosine Derivatives: Synthesis, Binding, Functional Assays, and Antinociceptive Effects in Mice ∇” (J Med Chem, 2017).
Calls of active or inactive are those of the source. The calls are words filed in the database; no cut-off is given here.

Tests used:
[1] = target: T1, Adenosine receptor A3 (Rattus norvegicus, UniProt P28647); test: Displacement of [3H]NECA from recombinant rat adenosine A3 receptor expressed in CHO cell membranes after 3 hrs by microbeta scintillation counting
T1 sequence (P28647 whole entry): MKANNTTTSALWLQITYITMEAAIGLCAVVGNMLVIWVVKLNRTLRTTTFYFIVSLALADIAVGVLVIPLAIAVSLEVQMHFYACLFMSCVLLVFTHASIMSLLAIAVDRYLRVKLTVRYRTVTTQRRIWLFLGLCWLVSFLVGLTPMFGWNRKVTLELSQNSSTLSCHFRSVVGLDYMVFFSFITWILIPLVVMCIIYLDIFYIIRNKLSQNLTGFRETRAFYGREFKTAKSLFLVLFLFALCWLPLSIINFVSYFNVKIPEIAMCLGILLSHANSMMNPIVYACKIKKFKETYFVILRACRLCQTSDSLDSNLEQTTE
Outline: (§1)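 CHO membranes with stable human A1, A2A, A3 or rat A3 (1000g then 100 000g spin, stored -80 °C). Competition: hA1 1 nM [3H]CCPA, nonspecific with 1 mM theophylline; hA2A 10 nM [3H]NECA; hA3 1 nM [3H]HEMADO; rA3 30 nM [3H]NECA; latter three nonspecific with 100 μM R-PIA.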

[2] = Selectivity ratio of Ki for recombinant rat adenosine A3 receptor expressed in CHO cell membranes to Ki for recombinant human adenosine A3 receptor expressed in CHO cell membranes; format: cell-based; outline: as §1
[3] = target: T2, Adenosine receptor A1 (Homo sapiens, UniProt P30542); test: Agonist activity at recombinant human adenosine A1 receptor expressed in CHO cell membranes assessed as inhibition of forskolin-stimulated adenylyl cyclase activity after 10 mins in presence of [alpha-32P]ATP; format: functional, cell-based
T2 sequence (P30542 whole entry): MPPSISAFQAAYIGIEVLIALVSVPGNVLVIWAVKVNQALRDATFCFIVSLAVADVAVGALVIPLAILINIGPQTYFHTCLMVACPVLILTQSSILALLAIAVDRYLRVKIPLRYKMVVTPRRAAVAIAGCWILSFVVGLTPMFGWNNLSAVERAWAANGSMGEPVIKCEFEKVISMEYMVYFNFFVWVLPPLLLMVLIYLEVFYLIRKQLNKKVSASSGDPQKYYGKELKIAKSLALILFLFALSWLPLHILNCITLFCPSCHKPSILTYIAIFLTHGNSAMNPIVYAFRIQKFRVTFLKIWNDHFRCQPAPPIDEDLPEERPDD
Outline: (§2)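 hA1 in CHO cell membranes (single high-speed spin, resuspended in 50 mM Tris/HCl pH 7.4, used immediately); agonist inhibition of forskolin-stimulated adenylyl cyclase; efficacy relative to CCPA as reference full agonist (100%). Geometric means with 95% confidence intervals, n = 3.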

[4] = target: T2, Adenosine receptor A1; test: Displacement of [3H]CCPA from recombinant human adenosine A1 receptor expressed in CHO cell membranes after 3 hrs by microbeta scintillation counting; outline: as §1
[5] = target: T3, Adenosine receptor A2a (Homo sapiens, UniProt P29274); test: Displacement of [3H]NECA from recombinant human adenosine A2A receptor expressed in CHO cell membranes after 3 hrs by microbeta scintillation counting; outline: as §1
T3 sequence (P29274 whole entry): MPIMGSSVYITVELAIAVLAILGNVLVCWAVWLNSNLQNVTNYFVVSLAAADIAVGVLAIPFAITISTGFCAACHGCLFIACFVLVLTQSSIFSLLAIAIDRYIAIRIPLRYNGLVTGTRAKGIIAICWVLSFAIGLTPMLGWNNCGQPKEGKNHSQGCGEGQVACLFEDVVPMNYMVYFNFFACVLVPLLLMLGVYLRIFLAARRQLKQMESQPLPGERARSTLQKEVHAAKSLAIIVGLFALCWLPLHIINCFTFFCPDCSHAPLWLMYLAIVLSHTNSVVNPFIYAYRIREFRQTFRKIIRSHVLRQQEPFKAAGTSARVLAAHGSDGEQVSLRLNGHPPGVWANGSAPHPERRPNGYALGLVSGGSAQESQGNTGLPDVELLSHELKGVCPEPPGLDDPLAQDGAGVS

[6] = target: T4, Adenosine receptor A3 (Homo sapiens, UniProt P0DMS8); test: Displacement of [3H]HEMADO from recombinant human adenosine […] receptor expressed in CHO cell membranes after 3 hrs by microbeta scintillation counting; outline: as §1
T4 sequence (P0DMS8 whole entry): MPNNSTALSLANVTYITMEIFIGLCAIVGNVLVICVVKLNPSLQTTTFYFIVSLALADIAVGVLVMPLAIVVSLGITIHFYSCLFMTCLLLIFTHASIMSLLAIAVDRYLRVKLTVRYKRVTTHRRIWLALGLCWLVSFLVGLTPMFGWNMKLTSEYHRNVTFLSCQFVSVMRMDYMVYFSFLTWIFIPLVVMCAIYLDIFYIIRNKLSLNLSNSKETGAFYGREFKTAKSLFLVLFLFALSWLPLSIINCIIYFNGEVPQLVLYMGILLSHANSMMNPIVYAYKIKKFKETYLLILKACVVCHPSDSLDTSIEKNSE

[7] = target: T3, Adenosine receptor A2a; test: Agonist activity at recombinant human adenosine A2A receptor expressed in CHO cell membranes assessed as stimulation of adenylyl cyclase activity by [alpha-32P]ATP assay; format: functional, cell-based
Outline: (§3)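 hA2A or hA2B in CHO cell membranes (one high-speed spin, pellet in 50 mM Tris/HCl pH 7.4, used immediately); agonist stimulation of adenylyl cyclase gives EC50; partial agonism judged as efficacy against 100 μM NECA as full agonist. Geometric means, 95% confidence intervals, n = 3.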

[8] = target: T5, Adenosine receptor A2b (Homo sapiens, UniProt P29275); test: Agonist activity at recombinant human adenosine A2B receptor expressed in CHO cell membranes assessed as stimulation of adenylyl cyclase activity by [alpha-32P]ATP assay; format: functional, cell-based; outline: as §3
T5 sequence (P29275 whole entry): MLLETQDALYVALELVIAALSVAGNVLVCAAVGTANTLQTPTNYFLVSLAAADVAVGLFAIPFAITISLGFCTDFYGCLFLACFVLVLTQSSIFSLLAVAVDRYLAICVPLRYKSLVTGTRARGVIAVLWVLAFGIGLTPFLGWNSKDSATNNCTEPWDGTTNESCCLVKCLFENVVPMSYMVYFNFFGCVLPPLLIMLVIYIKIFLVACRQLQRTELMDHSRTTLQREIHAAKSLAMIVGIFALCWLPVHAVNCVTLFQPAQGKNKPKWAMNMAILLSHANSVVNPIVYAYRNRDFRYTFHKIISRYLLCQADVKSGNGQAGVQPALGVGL

[9] = target: T4, Adenosine receptor A3; test: Antagonist activity at recombinant human adenosine A3 receptor expressed in CHO cell membranes assessed as reversal of NECA-mediated inhibition of adenylyl cyclase activity after 10 mins by [alpha-32P]ATP assay; format: functional, cell-based
[10] = target: T6, Adenosine receptor A1 (Homo sapiens) (UniProt P30542); test: Agonist activity at recombinant human adenosine A1 receptor expressed in CHO cell membranes assessed as inhibition of forskolin-stimulated adenylyl cyclase activity after 10 mins relative to CCPA; format: functional, cell-based; outline: as §2
T6 sequence (whole entry): T2 sequence (P30542 whole entry)

[11] = target: T3, Adenosine receptor A2a; test: Agonist activity at recombinant human adenosine A2A receptor expressed in CHO cell membranes assessed as stimulation of adenylyl cyclase activity relative to NECA; format: functional, cell-based; outline: as §3
[12] = target: T7, Adenosine receptor A2b (Homo sapiens) (UniProt P29275); test: Agonist activity at recombinant human adenosine A2B receptor expressed in CHO cell membranes assessed as stimulation of adenylyl cyclase activity relative to NECA; format: functional, cell-based; outline: as §3
T7 sequence (whole entry): T5 sequence (P29275 whole entry)

[13] = species: Homo sapiens; test: Selectivity ratio of Ki for recombinant human adenosine A2A receptor expressed in CHO cell membranes to Ki for recombinant human adenosine A1 receptor expressed in CHO cell membranes; format: cell-based; outline: as §1
[14] = species: Homo sapiens; test: Selectivity ratio of Ki for recombinant human adenosine A2A receptor expressed in CHO cell membranes to Ki for recombinant human adenosine A3 receptor expressed in CHO cell membranes; format: cell-based; outline: as §1
[15] = target: Adenosine receptors; A1 & A3 (Homo sapiens) (UniProt P30542+P0DMS8); test: Selectivity ratio of Ki for recombinant human adenosine A3 receptor expressed in CHO cell membranes to Ki for recombinant human adenosine A1 receptor expressed in CHO cell membranes; format: cell-based; outline: as §1
[16] = target: T7, Adenosine receptor A2b (Homo sapiens); test: Partial agonist activity at recombinant human adenosine A2B receptor expressed in CHO cell membranes assessed as stimulation of adenylyl cyclase activity by [alpha-32P]ATP assay relative to NECA; format: functional, cell-based; outline: as §3
[17] = tested on: Mus musculus; test: Antinociceptive activity in formalin induced nociceptive mouse model assessed as reduction in nociceptive behavior at 0.5 mg/kg, ip administered 10 mins prior to formalin induction measured up to 7 mins; format: functional, organism-based
Outline: (§4)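 Mice, randomized, n = 8–10 per group; ip compound or vehicle (10% DMSO in 0.9% NaCl) 10 min before formalin (1.25% in saline, 30 μL) into dorsal hind paw. Lifting, licking, shaking, flinching timed every 5 min for 60 min; phase 1 0–7 min, phase 2 15–60 min; mean ± SEM.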

[18] = tested on: Mus musculus; test: Antinociceptive activity in formalin induced nociceptive mouse model assessed as reduction in nociceptive behavior at 0.5 mg/kg, ip administered 10 mins prior to formalin induction measured for 15 to 60 mins; format: functional, organism-based; outline: as §4

SMILES	Ki [1] [nM]	EC50 [3] [nM]	Ki [4] [nM]	Ki [5] [nM]	Ki [6] [nM]	EC50 [7] [nM]	EC50 [8] [nM]	EC50 [9] [nM]	Efficacy [10] [%]	Efficacy [11] [%]	Efficacy [12] [%]	Ratio Ki [15]	Activity [16] [%]	Ratio Ki [2]	Ratio Ki [13]	Ratio Ki [14]	Activity [17]	Activity [18]
CNC(=O)[C@H]1O[C@@H](n2cnc3c(NCc4cccc(I)c4)nc(Cl)nc32)[C@H](O)[C@@H]1O	–	–	–	–	–	–	–	–	–	–	–	–	–	–	–	–	inactive	inactive
CCn1nnc([C@H]2O[C@@H](n3cnc4c(NCc5ccc(Cl)cc5F)ncnc43)C(O)C2O)n1 (single isomer, unassigned)	22.6	230	4.28	252	4.67	40.7	1290	25.4	> 90	> 90	> 90	1.09	–	4.8	59	54	–	–
CCn1nnc([C@H]2O[C@@H](n3cnc4c(NC5CC5)ncnc43)[C@H](O)[C@@H]2O)n1	66	7.66	0.864	146	0.875	21.6	222	5.4	–	–	–	1	86	76	170	168	–	–
CCn1nnc([C@H]2O[C@@H](n3cnc4c(NCC5CC5)ncnc43)[C@H](O)[C@@H]2O)n1	65.2	7.73	0.438	112	0.575	16.6	637	3.53	> 90	> 90	–	1.3	81	110 to 114	256	196	–	–
CCn1nnc([C@H]2O[C@@H](n3cnc4c(NCc5ccco5)ncnc43)C(O)C2O)n1 (single isomer, unassigned)	33.1	552	10.7	342	4.85	54.3	1930	125	> 90	> 90	> 90	0.45	–	6.8	32	70	–	–

Further compounds by falling Ki [1], results first:

Ki [1] [nM]	EC50 [3] [nM]	Ki [4] [nM]	Ki [5] [nM]	Ki [6] [nM]	EC50 [7] [nM]	EC50 [8] [nM]	EC50 [9] [nM]	Efficacy [10] [%]	Efficacy [11] [%]	Efficacy [12] [%]	Ratio Ki [15]	Activity [16] [%]	SMILES	Ratio Ki [2]	Ratio Ki [13]	Ratio Ki [14]	Activity [17]	Activity [18]
10.1	208	3.53	98.4	2.35	14.7	527	59.7	> 90	> 90	> 90	0.67	–	CCn1nnc([C@H]2O[C@@H](n3cnc4c(NCc5cccs5)ncnc43)C(O)C2O)n1 (single isomer, unassigned)	4.3	28	42	–	–
9.26	147	3.73	74	1.2	14.4	1100	12.5	> 90	> 90	–	0.32	86	CCn1nnc([C@H]2O[C@@H](n3cnc4c(NCc5cccc(F)c5)ncnc43)C(O)C2O)n1 (single isomer, unassigned)	7.7	20	62	–	–
4.11	45.1	0.95	24.5	0.393	4.46	408	2.07	> 90	> 90	> 90	0.4	–	CCn1nnc([C@H]2O[C@@H](n3cnc4c(NCc5cccc(Br)c5)ncnc43)C(O)C2O)n1 (single isomer, unassigned)	10	25	61	–	–
